In the array DNA melting data of Ke et al. (doi:10.1101/2024.01.08.574731) one finds Tm and folding enthalpy data, which are given here for 36 sequences.

The nature of data set [1]: melting temperature; fluorescence melt of hairpins on a sequencing array, two-state fit, raised by 9.35 °C to match UV melts. The conditions noted are these: sodium 0.088 M. The gist of the method:
(§1)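 On a sequenced MiSeq flow cell, library hairpins with annealed Cy3 and quencher oligos were imaged for Cy3 fluorescence in 2.5 °C steps up to 60 °C, in 50 mM Na-HEPES pH 8.0, 25 mM NaCl. Normalisation used pre-quench Cy3 and control constructs. Bootstrapped two-state fits gave melting temperature and folding enthalpy, combined by inverse variance across four replicates and with fitted temperatures raised by 9.35 °C to match UV melts.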

Data set [2] in a line: folding enthalpy; higher = less favourable; fluorescence melt of hairpins on a sequencing array, two-state fit. As to conditions: sodium 0.088 M. Put shortly:
as §1

Consider GTGAACGCGAAAGCGCAC (((..(((....)))))), for which the Tm in data set [1] came to 42.3 °C. Also, the folding enthalpy in data set [2] was -14.8 kcal/mol.
In the same order, the values of GTGAACGGAAACGTTCGC (.(((((....))))).) are 56.9 °C and -28.9 kcal/mol.
In the same order, the values of GTGAAGGAAACTTCAC ((((((....)))))) are 54.1 °C and -32.5 kcal/mol.
In the same order, the values of GTGAATCGAAAGATACAC (((.(((....))).))) are 46.9 °C and -27.9 kcal/mol.
As to GTGAATGGAAACACTCAC ((((.((....)).)))), the Tm in data set [1] amounted to 34.4 °C. In addition, in data set [2], the folding enthalpy was -24.6 kcal/mol.
As to GTGAATGGAAACATTCGC (.(((((....))))).), the Tm in data set [1] was determined as 49.9 °C. Besides, the folding enthalpy in data set [2] is -25.4 kcal/mol.
For the sequence GTGACACGAAAGTGACAC (((.(((....))).))), the Tm in data set [1] was determined as 58.7 °C. Also, the folding enthalpy in data set [2] was -39.7 kcal/mol.
In the same order, the values of GTGACACGAAAGTGCCAC (((.(((....))).))) are 56.3 °C and -40.1 kcal/mol.
With GTGACAGAAATGTCAC ((((((....)))))), the Tm in data set [1] came out at 57.6 °C. For the same sequence, in data set [2], the folding enthalpy is -35.7 kcal/mol.
The corresponding values for GTGACAGGAAACTGTCAC (((((((....))))))) are 65.2 °C and -42.1 kcal/mol.
For the sequence GTGACAGGAAACTGTCGC (.(((((....))))).), the Tm in data set [1] was 53.9 °C. Also, the folding enthalpy in data set [2] was -30.2 kcal/mol.
In the same order, the values of GTGACAGGAAACTGTTAC ((.((((....)))).)) are 45.4 °C and -28.1 kcal/mol.
The corresponding values for GTGACCGAAAGGTAACAC ((((((....)))..))) are 47.1 °C and -16.9 kcal/mol.
As for GTGACCGAAAGGTGCAC ((((((....))).))), the Tm in data set [1] worked out at 49.4 °C. Further, the folding enthalpy in data set [2] is -19.9 kcal/mol.
As for GTGACGGAAACGTCAC ((((((....)))))), in data set [1], the Tm was determined as 68.7 °C. Also, the folding enthalpy in data set [2] was -32.9 kcal/mol.
As for GTGACTCCGAAAGGACAC (((..(((....)))))), the Tm in data set [1] is 35.4 °C. The folding enthalpy in data set [2] was -9.23 kcal/mol.
The corresponding values for GTGACTCGAAAGAGCCAC (((.(((....))).))) are 54.5 °C and -38.2 kcal/mol.
In the same order, the values of GTGACTGAAAAGTCAC ((((((....)))))) are 61 °C and -37.6 kcal/mol.
The corresponding values for GTGAGACGAAAGTCCAC (((.(((....)))))) are 53.8 °C and -22.8 kcal/mol.
Consider GTGAGAGGAAACTCTTGC (..((((....))))..), for which the Tm in data set [1] was 29.4 °C. Moreover, the folding enthalpy in data set [2] was -20.3 kcal/mol.
Turning to GTGAGCGGAAACGCTTAC ((.((((....)))).)), the Tm in data set [1] is 51.6 °C. In addition, the folding enthalpy in data set [2] was -27.1 kcal/mol.
As for GTGAGCGGAAACGTTCGC (.((.((....)).)).), in data set [1], the Tm was 43.9 °C. Besides, in data set [2], the folding enthalpy was -27.8 kcal/mol.
The corresponding values for GTGAGGGGAAACCCCCAC (((.(((....))).))) are 49.2 °C and -31.5 kcal/mol.
Turning to GTGAGGGGAAACCTTCAC ((((.((....)).)))), in data set [1], the Tm stood at 46 °C. Moreover, the folding enthalpy in data set [2] is -28.8 kcal/mol.
The corresponding values for GTGAGTCGAAAGACACAC (((.(((....))).))) are 53.8 °C and -43.2 kcal/mol.
The corresponding values for GTGAGTCGAAAGACGCAC (((.(((....))).))) are 60 °C and -34.4 kcal/mol.
In the same order, the values of GTGAGTGGAAACACTCGC (.(((((....))))).) are 54.9 °C and -33.1 kcal/mol.
As to GTGAGTGGAAACGCTCAC (((((.(....).))))), in data set [1], the Tm was 53.7 °C. Moreover, in data set [2], the folding enthalpy is -42.5 kcal/mol.
For the sequence GTGAGTTCGAAAGAACAC (((..(((....)))))), in data set [1], the Tm was 44.6 °C. Also, the folding enthalpy in data set [2] was -15.4 kcal/mol.
For GTGATACCGAAAGGTCAC (((..(((....)))))), in data set [1], the Tm was 41.9 °C. Besides, the folding enthalpy in data set [2] is -19.5 kcal/mol.
Consider GTGATACGAAAGTAACAC (((.(((....))).))), for which, in data set [1], the Tm came out at 47.6 °C. For the same sequence, in data set [2], the folding enthalpy is -34.1 kcal/mol.
The corresponding values for GTGATACGAAAGTAGCAC (((.(((....))).))) are 58.6 °C and -48.7 kcal/mol.
The corresponding values for GTGATAGAAATATCAC ((((((....)))))) are 46.5 °C and -32.9 kcal/mol.
Consider GTGATAGGAAACTATCAC (((((((....))))))), for which the Tm in data set [1] was found to be 56.1 °C. Further, in data set [2], the folding enthalpy is -42.8 kcal/mol.
For GTGATCCGAAAGGACCAC (((.(((....))).))), in data set [1], the Tm was 51.8 °C. Besides, the folding enthalpy in data set [2] was -34.6 kcal/mol.
Consider GTGATCGAAAGATACCAC ((((((....)))..))), for which the Tm in data set [1] turned out to be 26.6 °C. Further, the folding enthalpy in data set [2] is -10.5 kcal/mol.
